Test results reported in ChEMBL document CHEMBL2375292, “Biaryl tetrazolyl ureas as inhibitors of endocannabinoid metabolism: modulation at the N-portion and distal phenyl ring” (Eur J Med Chem, 2013).

Legend:
[1] = molecular target: T1, Transient receptor potential cation channel subfamily A member 1 (Rattus norvegicus, UniProt Q6RI86); experiment: Agonist activity at rat TRPA1 receptor expressed in HEK293 cells assessed as increase in intracellular Ca2+ concentration by spectrofluorimetric analysis; type: cell-based
T1 sequence (Q6RI86 whole entry): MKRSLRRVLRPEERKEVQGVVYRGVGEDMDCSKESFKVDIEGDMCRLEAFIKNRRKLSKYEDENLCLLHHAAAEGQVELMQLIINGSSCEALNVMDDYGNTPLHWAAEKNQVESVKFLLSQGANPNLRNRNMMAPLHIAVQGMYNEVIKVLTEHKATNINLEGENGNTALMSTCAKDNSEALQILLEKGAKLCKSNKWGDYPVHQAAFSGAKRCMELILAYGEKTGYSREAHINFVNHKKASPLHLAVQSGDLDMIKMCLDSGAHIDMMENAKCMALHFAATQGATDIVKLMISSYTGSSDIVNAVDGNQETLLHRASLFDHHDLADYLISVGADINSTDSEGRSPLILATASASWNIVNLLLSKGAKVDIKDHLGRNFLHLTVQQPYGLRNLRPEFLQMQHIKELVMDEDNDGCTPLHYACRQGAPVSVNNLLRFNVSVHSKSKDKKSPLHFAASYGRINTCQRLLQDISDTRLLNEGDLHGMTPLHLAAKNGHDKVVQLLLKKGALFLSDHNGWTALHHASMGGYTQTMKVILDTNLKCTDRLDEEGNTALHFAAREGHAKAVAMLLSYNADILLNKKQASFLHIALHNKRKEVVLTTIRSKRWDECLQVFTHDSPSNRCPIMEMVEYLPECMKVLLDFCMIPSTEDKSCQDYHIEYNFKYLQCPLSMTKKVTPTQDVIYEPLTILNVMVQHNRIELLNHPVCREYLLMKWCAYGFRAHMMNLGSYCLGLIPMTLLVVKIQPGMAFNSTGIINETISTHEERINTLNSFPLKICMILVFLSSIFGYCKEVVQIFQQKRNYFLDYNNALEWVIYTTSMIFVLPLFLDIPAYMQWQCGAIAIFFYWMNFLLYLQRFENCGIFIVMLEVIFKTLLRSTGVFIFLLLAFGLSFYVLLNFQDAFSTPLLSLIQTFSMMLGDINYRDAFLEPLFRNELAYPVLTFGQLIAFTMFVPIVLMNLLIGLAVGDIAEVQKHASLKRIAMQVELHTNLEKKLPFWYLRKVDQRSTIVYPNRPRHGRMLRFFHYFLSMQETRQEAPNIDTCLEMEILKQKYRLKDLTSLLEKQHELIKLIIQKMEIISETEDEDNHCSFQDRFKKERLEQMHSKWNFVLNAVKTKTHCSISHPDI
Summary of the method: (§1)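 HEK293 cells stably transfected with human TRPV1 or rat TRPA1 cDNA (pcDNA3, G-418 selection) were loaded 1 h at room temperature with Fluo-4-AM, washed and suspended in Tyrode's buffer pH 7.4. [Ca²⁺]i was read by stirred-cuvette spectrofluorimetry before and after adding test compound at various concentrations. Signal from untransfected cells was subtracted. Efficacy was taken as percent of ionomycin (4 µM) for TRPV1 and percent of allyl isothiocyanate (100 µM) for TRPA1; EC50 was also derived.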

[2] = molecular target: Transient receptor potential cation channel subfamily A member 1 (Rattus norvegicus) (UniProt Q6RI86); experiment: Agonist activity at rat TRPA1 receptor expressed in HEK293 cells assessed as increase in intracellular Ca2+ concentration by spectrofluorimetric analysis relative to allyl isothiocyanate; type: cell-based; summary of the method: as §1
Chain of Transient receptor potential cation channel subfamily A member 1 (Rattus norvegicus) (Q6RI86 whole entry): as above

[3] = molecular target: T2, Transient receptor potential cation channel subfamily V member 1 (Homo sapiens, UniProt Q8NER1); experiment: Antagonist activity at human TRPV1 receptor expressed in HEK293 cells assessed as inhibition of capsaicin-induced intracellular Ca2+ elevation incubated for 5 mins prior to capsaicin-stimulation by spectrofluorimetric analysis; type: cell-based
T2 sequence (Q8NER1 whole entry): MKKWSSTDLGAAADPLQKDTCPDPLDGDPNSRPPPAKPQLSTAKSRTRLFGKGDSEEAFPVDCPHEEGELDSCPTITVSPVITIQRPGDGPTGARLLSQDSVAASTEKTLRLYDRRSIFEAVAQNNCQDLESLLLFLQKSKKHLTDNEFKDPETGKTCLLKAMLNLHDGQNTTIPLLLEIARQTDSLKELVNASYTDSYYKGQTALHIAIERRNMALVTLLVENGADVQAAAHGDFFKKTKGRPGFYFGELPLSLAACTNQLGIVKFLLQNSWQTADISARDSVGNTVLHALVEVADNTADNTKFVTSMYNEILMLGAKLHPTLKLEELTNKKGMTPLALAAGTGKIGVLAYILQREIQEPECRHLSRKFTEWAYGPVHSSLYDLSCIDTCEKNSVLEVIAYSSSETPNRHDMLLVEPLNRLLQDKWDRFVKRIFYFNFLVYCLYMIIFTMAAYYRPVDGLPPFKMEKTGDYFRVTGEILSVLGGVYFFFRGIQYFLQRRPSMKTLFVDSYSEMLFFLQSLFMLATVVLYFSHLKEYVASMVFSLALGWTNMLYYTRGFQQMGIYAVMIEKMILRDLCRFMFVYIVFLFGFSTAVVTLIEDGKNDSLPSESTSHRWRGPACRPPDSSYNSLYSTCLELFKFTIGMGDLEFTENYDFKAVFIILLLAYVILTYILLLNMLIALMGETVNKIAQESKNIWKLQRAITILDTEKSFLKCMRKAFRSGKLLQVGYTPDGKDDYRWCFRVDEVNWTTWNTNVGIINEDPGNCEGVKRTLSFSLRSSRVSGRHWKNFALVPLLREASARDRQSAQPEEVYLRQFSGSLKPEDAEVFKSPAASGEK
Summary of the method: (§2)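 Fluo-4-loaded HEK293 cells stably expressing human TRPV1 or rat TRPA1, in Tyrode's buffer pH 7.4, received test compound in the cuvette 5 min before agonist: capsaicin 0.1 µM for TRPV1, AITC 100 µM for TRPA1. The [Ca²⁺]i rise with agonist alone was set to 100%. IC50 came from a variable-slope sigmoidal fit. Untransfected-cell signal was subtracted.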

[4] = molecular target: T2, Transient receptor potential cation channel subfamily V member 1; experiment: Agonist activity at human TRPV1 receptor expressed in HEK293 cells assessed as increase in intracellular Ca2+ concentration by spectrofluorimetric analysis relative to ionomycin; type: cell-based; summary of the method: as §1
[5] = Selectivity ratio of IC50 for FAAH in rat brain membranes to IC50 for MAGL (unknown origin); type: cell membranes
Monoglyceride lipase = molecular target: T3, Monoglyceride lipase (Homo sapiens, UniProt Q99685); experiment: Inhibition of MAGL (unknown origin) expressed in African green monkey COS7 cell cytosolic fraction assessed as [3H]2-AG hydrolysis to [3H]arachidonic acid after 20 mins by beta counting analysis; design: species or system COS-7
T3 sequence (Q99685 whole entry): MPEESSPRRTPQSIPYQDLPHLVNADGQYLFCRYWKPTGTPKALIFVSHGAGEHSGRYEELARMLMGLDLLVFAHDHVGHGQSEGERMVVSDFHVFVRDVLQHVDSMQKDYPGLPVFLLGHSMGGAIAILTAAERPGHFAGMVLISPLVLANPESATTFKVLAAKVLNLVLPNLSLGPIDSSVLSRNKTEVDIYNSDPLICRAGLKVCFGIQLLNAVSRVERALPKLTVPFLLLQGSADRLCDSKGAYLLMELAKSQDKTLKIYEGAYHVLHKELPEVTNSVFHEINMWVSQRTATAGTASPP

[6] = molecular target: T4, Fatty-acid amide hydrolase 1 (Rattus norvegicus, UniProt P97612); experiment: Inhibition of FAAH in rat brain membranes assessed as [14C]AEA hydrolysis to [14C]Ethanolamine after 30 mins by scintillation counting analysis; type: cell membranes
T4 sequence (P97612 whole entry): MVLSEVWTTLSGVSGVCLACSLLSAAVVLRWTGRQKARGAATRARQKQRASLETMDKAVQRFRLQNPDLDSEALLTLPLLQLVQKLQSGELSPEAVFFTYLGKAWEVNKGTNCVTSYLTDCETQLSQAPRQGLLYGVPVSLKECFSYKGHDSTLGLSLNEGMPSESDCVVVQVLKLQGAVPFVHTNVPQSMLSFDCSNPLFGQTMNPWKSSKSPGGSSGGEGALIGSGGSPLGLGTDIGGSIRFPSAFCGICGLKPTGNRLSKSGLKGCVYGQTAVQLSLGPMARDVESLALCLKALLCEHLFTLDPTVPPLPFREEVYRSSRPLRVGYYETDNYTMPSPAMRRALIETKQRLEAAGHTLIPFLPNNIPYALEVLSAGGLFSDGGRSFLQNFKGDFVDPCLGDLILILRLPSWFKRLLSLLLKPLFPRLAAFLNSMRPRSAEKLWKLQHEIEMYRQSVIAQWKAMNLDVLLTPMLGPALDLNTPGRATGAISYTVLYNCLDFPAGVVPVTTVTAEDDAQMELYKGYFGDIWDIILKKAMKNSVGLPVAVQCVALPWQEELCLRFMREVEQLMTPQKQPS
Summary of the method: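 Rat brain membranes were incubated with [¹⁴C]AEA in 50 mM Tris-HCl pH 9 for 30 min at 37 °C. Released [¹⁴C]ethanolamine in the aqueous phase was counted by scintillation after CHCl₃/CH₃OH 2/1 extraction. IC50 was the concentration giving 50% inhibition.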

[7] = molecular target: T1, Transient receptor potential cation channel subfamily A member 1; experiment: Antagonist activity at rat TRPA1 receptor expressed in HEK293 cells assessed as inhibition of allyl isothiocyanate-induced intracellular Ca2+ elevation incubated for 5 mins prior to allyl isothiocyanate-stimulation by spectrofluorimetric analysis; type: cell-based; summary of the method: as §2
[8] = molecular target: T5, Diacylglycerol lipase-alpha (Homo sapiens) (UniProt Q9Y4D2); experiment: Activation of human recombinant DAGLalpha expressed in African green monkey COS7 cells assessed as increase in 2-arachidonoylglycerol level per mg of extracted lipid at 1 uM preincubated for 10 mins measured after 20 mins by LC-MS analysis in presence of ionomycin (reference value: 2.82 +/- 0.75 pmol); type: cell-based; conditions: COS-7
T5 sequence (whole entry): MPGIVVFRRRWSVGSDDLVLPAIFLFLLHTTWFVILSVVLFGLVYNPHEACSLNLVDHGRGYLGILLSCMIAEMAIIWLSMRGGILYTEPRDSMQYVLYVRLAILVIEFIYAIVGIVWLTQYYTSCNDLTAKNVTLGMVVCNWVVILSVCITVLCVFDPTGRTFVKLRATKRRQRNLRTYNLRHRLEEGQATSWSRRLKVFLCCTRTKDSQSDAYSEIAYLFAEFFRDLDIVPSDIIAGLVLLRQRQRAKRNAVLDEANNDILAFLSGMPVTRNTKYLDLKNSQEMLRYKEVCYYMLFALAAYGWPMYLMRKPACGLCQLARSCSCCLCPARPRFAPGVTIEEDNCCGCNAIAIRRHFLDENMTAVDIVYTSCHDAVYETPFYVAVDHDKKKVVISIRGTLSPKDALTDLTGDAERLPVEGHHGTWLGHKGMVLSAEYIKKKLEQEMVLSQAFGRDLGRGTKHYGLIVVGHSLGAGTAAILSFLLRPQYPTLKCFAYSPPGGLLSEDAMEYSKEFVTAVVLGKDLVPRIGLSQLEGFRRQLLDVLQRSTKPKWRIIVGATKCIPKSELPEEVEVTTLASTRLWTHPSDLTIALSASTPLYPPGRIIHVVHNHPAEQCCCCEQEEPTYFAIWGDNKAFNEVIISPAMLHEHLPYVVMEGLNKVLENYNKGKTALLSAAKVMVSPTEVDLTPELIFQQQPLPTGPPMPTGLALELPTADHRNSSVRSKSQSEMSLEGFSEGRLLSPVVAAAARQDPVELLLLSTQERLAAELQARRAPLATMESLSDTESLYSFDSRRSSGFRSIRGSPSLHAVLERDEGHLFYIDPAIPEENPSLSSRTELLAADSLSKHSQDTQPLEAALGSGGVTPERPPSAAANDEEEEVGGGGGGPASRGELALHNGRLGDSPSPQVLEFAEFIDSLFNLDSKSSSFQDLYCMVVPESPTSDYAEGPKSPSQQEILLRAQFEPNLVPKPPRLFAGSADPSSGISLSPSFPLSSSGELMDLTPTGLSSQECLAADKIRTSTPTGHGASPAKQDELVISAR
Summary of the method: (§3)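 About 10⁶ COS-7 cells overexpressing human recombinant DAGL-α per point, preincubated 10 min with test compound or not, then 20 min at 37 °C with vehicle or ionomycin 3 µM. Cells homogenized in CHCl₃/CH₃OH/Tris-HCl 50 mM pH 7.4 (2/1/1) with 5 pmol d⁸-AEA, d⁵-2-AG and d⁴-OEA as internal standards. Levels in pmol/mg lipid extracted, mean ± SD, n = 4.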

[9] = molecular target: T5, Diacylglycerol lipase-alpha (Homo sapiens); experiment: Activation of human recombinant DAGLalpha expressed in African green monkey COS7 cells assessed as increase in N-oleoylethanolamine level per mg of extracted lipid at 1 uM preincubated for 10 mins measured after 20 mins by LC-MS analysis in presence of ionomycin (reference value: 1.08 +/- 0.17 pmol); type: cell-based; conditions: COS-7; summary of the method: as §3
[10] = molecular target: T5, Diacylglycerol lipase-alpha (Homo sapiens); experiment: Activation of human recombinant DAGLalpha expressed in African green monkey COS7 cells assessed as increase in anandamide level per mg of extracted lipid at 1 uM preincubated for 10 mins measured after 20 mins by LC-MS analysis in presence of ionomycin (reference value: 0.16 +/- 004 pmol); type: cell-based; conditions: COS-7; summary of the method: as §3
[11] = molecular target: T5, Diacylglycerol lipase-alpha (Homo sapiens); experiment: Activation of human recombinant DAGLalpha expressed in African green monkey COS7 cells assessed as increase in 2-arachidonoylglycerol level per mg of extracted lipid at 3 uM preincubated for 10 mins measured after 20 mins by LC-MS analysis (reference value: 2.82 +/- 0.75 pmol); type: cell-based; conditions: COS-7
Summary of the method: (§4)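 About 10⁶ COS-7 cells overexpressing human recombinant DAGL-α per data point. Cells were preincubated 10 min with compound, then incubated 20 min at 37 °C with vehicle or ionomycin 3 µM. They were then homogenized in CHCl₃/CH₃OH/Tris-HCl 50 mM pH 7.4 (2/1/1) containing 5 pmol each of d⁸-AEA, d⁵-2-AG and d⁴-OEA as internal standards. Results in pmol/mg lipid extracted, means ± SD, n = 4.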

[12] = molecular target: T5, Diacylglycerol lipase-alpha (Homo sapiens); experiment: Activation of human recombinant DAGLalpha expressed in African green monkey COS7 cells assessed as increase in N-oleoylethanolamine level per mg of extracted lipid at 3 uM preincubated for 10 mins measured after 20 mins by LC-MS analysis (reference value: 1.08 +/- 0.17 pmol); type: cell-based; conditions: COS-7; summary of the method: as §4
[13] = molecular target: T5, Diacylglycerol lipase-alpha (Homo sapiens); experiment: Activation of human recombinant DAGLalpha expressed in African green monkey COS7 cells assessed as increase in anandamide level per mg of extracted lipid at 3 uM preincubated for 10 mins measured after 20 mins by LC-MS analysis (reference value: 0.16 +/- 004 pmol); type: cell-based; conditions: COS-7; summary of the method: as §4
[14] = molecular target: T2, Transient receptor potential cation channel subfamily V member 1; experiment: Agonist activity at human TRPV1 receptor expressed in HEK293 cells assessed as increase in intracellular Ca2+ concentration by spectrofluorimetric analysis; type: cell-based; summary of the method: as §1
[15] = molecular target: TRPA1 (Rattus norvegicus); experiment: Agonist activity at GDH-tagged rat TRPA1 receptor expressed in HEK293F cells assessed as increase in intracellular Ca2+ concentration by Fluo-4 spectrofluorimetric assay

Row | SMILES | EC50 [1] [nM] | Efficacy [2] [%] | IC50 [3] [nM] | Efficacy [4] [%] | Ratio IC50 [5] | IC50 (Monoglyceride lipase) [nM] | IC50 [6] [nM] | IC50 [7] [nM] | Activity [8] [pmol] | Activity [9] [pmol] | Activity [10] [pmol] | Activity [11] [pmol] | Activity [12] [pmol] | Activity [13] [pmol] | EC50 [14] [nM] | EC50 [15] [nM]
1 | Cc1cccc(-c2ccc(Cc3nnnn3C(=O)N(C)C)cc2)c1 | 32800 | 233 | > 100000 | < 10 | 39 | > 1000 | 9.7 | 41000 |  |  |  |  |  |  |  | 
2 | CN(C)C(=O)n1nnc(Cc2ccc(-c3cccc(O)c3)cc2)n1 |  | < 10 | > 100000 | < 10 |  | 10 | 12 | 98900 | 413 | 7.25 | 0.41 |  |  |  |  | 
3 | C[C@H](CCC(=O)O)C[C@H](C)C[C@H](C)C(=O)/C=C(\O)[C@H](C)C[C@H](C)C/C=C/[C@@H](C)[C@@H](O)[C@@H](C)[C@@H](O)C[C@@H]1CC[C@@](C)([C@H]2CC[C@@](C)([C@@H](C)O)O2)O1 |  |  |  |  |  |  |  |  |  |  |  | 15.7 | 3.99 | 0.37 |  | 
4 | CN(C(=O)n1nnc(Cc2ccc(-c3ccccc3)cc2)n1)C1CCCCC1 | 150 | 45.2 | 9200 | 33.6 |  |  | 96.3 | 15400 |  |  |  |  |  |  | 250 | 150
